Consider 1 compound from ChEMBL document CHEMBL1126589, “Substituted 3-(phenylmethyl)-1H-indole-5-carboxamides and 1-(phenylmethyl)indole-6-carboxamides as potent, selective, orally active antagonists of the peptidoleukotrienes” (J Med Chem, 1993).

Series [1] relates to Cavia porcellus. The series can be described thus: Effective dose against LTD4-induced bronchoconstriction in guinea pig after intravenous administration. It is filed as functional. The method in brief:
(§1)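 Conscious guinea pigs challenged with LTD4 ("dyspnea" model) after oral or intravenous dosing; percent protection from LTD4-induced dyspnea plotted against dose to derive ED50; po/iv ratio taken from the oral and intravenous ED50 values.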

The target in series [2] is T1, Cysteinyl leukotriene receptor 1 (Cavia porcellus) (UniProt Q2NNR5).
T1 sequence (whole entry): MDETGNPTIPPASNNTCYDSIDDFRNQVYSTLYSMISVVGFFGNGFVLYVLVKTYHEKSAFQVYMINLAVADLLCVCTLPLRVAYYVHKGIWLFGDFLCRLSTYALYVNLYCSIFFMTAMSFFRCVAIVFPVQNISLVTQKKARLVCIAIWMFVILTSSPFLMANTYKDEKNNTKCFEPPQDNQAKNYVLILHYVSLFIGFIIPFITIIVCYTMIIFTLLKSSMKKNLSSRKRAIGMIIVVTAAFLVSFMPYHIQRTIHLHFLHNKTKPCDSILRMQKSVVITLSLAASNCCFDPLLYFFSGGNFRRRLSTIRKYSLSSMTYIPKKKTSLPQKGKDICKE
The series can be described thus: Binding affinity against leukotriene receptor (LTE4) from guinea pig tracheal spirals. It is filed as tissue-based. The procedure, abridged: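 Functional antagonism in isolated guinea pig tracheal spirals contracted with LTE4 as agonist; KB derived from concentration-response curves, n = number of curves.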

Series [3] has as its system Cavia porcellus. Nature of the series: Effective dose against LTD4-induced bronchoconstriction in guinea pig after peroral administration. It is filed as functional. The following applies: po. The method in brief: as §1
Series [4] in a line: ED50 ratio of LTD4 peroral administration / LTD4 intravenous administration. It is filed as functional. The method in brief: as §1
Series [5] can be described thus: Bioavailability was determined in GP. It is filed as ADME, organism-based, Cavia porcellus. The note with it: guinea pig, in vivo. The method in brief:
(§2)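 Guinea pigs, fasted overnight and cannulated at least 20 h beforehand, given 5 mg/kg orally and intravenously (jugular cannula) in polyethylene glycol/phosphate buffered saline.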

A short description of series [6]: Maximum concentration in whole blood recorded in the period 0-24 hr postdose of 2.5 mg/kg in rat (normalized to a 1 mg/kg dose). It is filed as ADME, organism-based. Set-up: dose 2.5 mg/kg. The note with it: in vivo. The method in brief:
(§3)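 Sprague-Dawley rats, fasted overnight, cannulated in carotid artery and/or jugular vein at least 20 h before dosing. Oral doses 1 or 2.5 mg/kg, iv 2.5 mg/kg via jugular cannula, in polyethylene glycol/phosphate buffered saline. Unchanged compound in whole blood measured by HPLC over 0–24 h; AUC by trapezoidal rule; values also normalized to 1.0 mg/kg.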

For series [7], the target named is T2, Cysteinyl leukotriene receptor 1 (Cavia porcellus, UniProt Q2NNR5).
T2 sequence (Q2NNR5 whole entry): T1 sequence (whole entry)
The series can be described thus: Binding affinity to the leukotriene receptor (LTD4) from guinea pig lung parenchymal membranes assayed using [3H]LTD4 as radioligand. It is filed as tissue-based, Lung parenchyma. The method in brief:
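Displacement of [3H]LTD4 from guinea pig lung parenchymal membranes; Ki is the mean of two experiments run in duplicate with separate batches, reported as pKi (-log Ki).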

The test system of another series is Rattus norvegicus. Nature of the series: Integrated area under the blood concentration vs time curve for the period 0-24 hr postdose of 2.5 mg/kg (normalized to a 1 mg/kg dose) in rat. It is filed as ADME, organism-based. Set-up: dose 2.5 mg/kg, time < 24 hr. The following applies: in vivo. The procedure, abridged:
as §3

Series [8] in a line: Bioavailability in rat. It is filed as ADME, organism-based. The following applies: in vivo. The procedure, abridged: as §3
Series [9] in a line: Maximum concentration in whole blood recorded in the period 0-24 hr postdose of 5.0 mg/kg GP (normalized to a 1 mg/kg dose). It is filed as ADME, organism-based. Details: dose 5 mg/kg. The note with it: guinea pig, in vivo. The method in brief: as §2
A short description of series [10]: Integrated area under the blood concentration vs time curve for the period 0-24 hr postdose of 5.0 mg/kg (normalized to a 1 mg/kg dose) GP. It is filed as ADME, organism-based. Details: dose 5 mg/kg, time < 24 hr. The note with it: guinea pig, in vivo. The procedure, abridged:
as §2

Take `CCC(CC)CNC(=O)c1ccc2c(c1)c(Cc1ccc(C(=O)NS(=O)(=O)c3ccccc3C)cc1OC)cn2CC`: the ED50 in the series on Cavia porcellus [1] amounted to 0.07 µmol/kg; in the series with Cavia porcellus [3] it was 5.3 µmol/kg. This compound showed a negative logarithm of the KB (pKB) in series [2] of 9.5. Further, in series [4], the Ratio stood at 81. In addition, the figures for the bioavailability in [5] and in series [8] were 5.1% and 28.1%, respectively. Moreover, the highest concentration (Cmax) turned out to be 540 ng/mL in series [6] and 92 ng/mL in [9]. This compound also showed a Ki in series [7] of 1 nM. In addition, the AUC in the series on Rattus norvegicus was 4070 ng/h/mL; in [10], 207 ng·h/mL.

As usually defined, the ED50 is the dose at which the effect has come halfway, by size or by number of responders. Usually pKB stands for the negative decadic logarithm of the KB, by convention in mol/L. Usually bioavailability stands for dose-corrected exposure relative to a reference, in per cent. A high value points to good availability. For orientation: Cmax means the highest concentration seen after dosing. The term Ki denotes the equilibrium dissociation constant of an inhibitor or competing ligand from its target. Lower therefore signals a stronger hold on the target.
